These results are taken from paper PMC9975633 (Chinese Herbal Medicines, 2022).

A short description of data set [1]: Bidirectional transport of SKE and RAI in Caco-2 cell monolayer model. The class given is in vitro ADME, human. The conditions noted are these: human; for Papp A→B at 0.05 mg/mL / Papp A→B at 0.1 mg/mL / Papp A→B at 0.025 mg/mL: Caco-2, Papp(A-B), Caco-2, AP-BL; for Papp A→B at 0.05 mg/mL / Papp A→B at 0.1 mg/mL / Papp A→B at 0.025 mg/mL / Papp B→A at 0.05 mg/mL / Papp B→A at 0.1 mg/mL / Papp B→A at 0.025 mg/mL: mean ± SD, n = 3; for Papp B→A at 0.05 mg/mL / Papp B→A at 0.1 mg/mL / Papp B→A at 0.025 mg/mL: Caco-2, Papp(B-A), Caco-2, BL-AP; for efflux ratio at 0.05 mg/mL / efflux ratio at 0.1 mg/mL / efflux ratio at 0.025 mg/mL: Caco-2, ER, ER=Papp(B-A)/Papp(A-B). A general note: Caco-2 cells form a polarised layer with tight junctions and transporters.

The subject of the next data set is Caco-2 cell monolayer. The description is as above. The class given is in vitro ADME, human. The conditions noted are these: Caco-2; for Cumulative transport mass (AP-BL): in SKE 0.025, 0.05, 0.1 mg/mL over time, Fig. 3.
For data set [2], the system named is rat different intestinal segments. The experiment in a line: In situ single-pass intestinal perfusion in rats. The class given is in vivo, Sprague-Dawley rats. Conditions: same tested intestinal segment. The method, boiled down:
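Male Sprague-Dawley rats (250 ± 50 g) were fasted overnight, anesthetized, and ~10 cm duodenum, jejunum or colon segments were cannulated and flushed with 37 °C saline. Krebs-Ringer perfusate held 22.50 mg/mL extract or matched pure anthraquinones (DMSO <1.0%). Flow was 1 mL/min for 5 min, then 0.2 mL/min for 30 min equilibration. Outflow was collected every 15 min to 120 min and analysed by HPLC. Peff was calculated from gravimetrically corrected volumes and segment length/radius.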

Another data set deals with P-gp (Homo sapiens, UniProt P08183). In words: Effect of verapamil. The class given is in vitro ADME. Conditions: 0.1 mg/mL SKE + 100 μmol/L verapamil; Caco-2; Fig. 4. The method in brief: (§1)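 Caco-2 cells were seeded at 1×10^5/cm² on 0.4 µm inserts and grown about 20 d in DMEM with 10% FBS, then used once TEER exceeded 500 Ω·cm². After a 15 min HBSS equilibration, 0.1 mg/mL extract plus 100 µmol/L inhibitor was dosed AP or BL at 37 °C with 50 r/min shaking. Receiver was sampled with replacement and four anthraquinones were quantified by HPLC. Papp came from the slope, ER = Papp(B-A)/Papp(A-B), n=3.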
P-gp, sequence (P08183 whole entry): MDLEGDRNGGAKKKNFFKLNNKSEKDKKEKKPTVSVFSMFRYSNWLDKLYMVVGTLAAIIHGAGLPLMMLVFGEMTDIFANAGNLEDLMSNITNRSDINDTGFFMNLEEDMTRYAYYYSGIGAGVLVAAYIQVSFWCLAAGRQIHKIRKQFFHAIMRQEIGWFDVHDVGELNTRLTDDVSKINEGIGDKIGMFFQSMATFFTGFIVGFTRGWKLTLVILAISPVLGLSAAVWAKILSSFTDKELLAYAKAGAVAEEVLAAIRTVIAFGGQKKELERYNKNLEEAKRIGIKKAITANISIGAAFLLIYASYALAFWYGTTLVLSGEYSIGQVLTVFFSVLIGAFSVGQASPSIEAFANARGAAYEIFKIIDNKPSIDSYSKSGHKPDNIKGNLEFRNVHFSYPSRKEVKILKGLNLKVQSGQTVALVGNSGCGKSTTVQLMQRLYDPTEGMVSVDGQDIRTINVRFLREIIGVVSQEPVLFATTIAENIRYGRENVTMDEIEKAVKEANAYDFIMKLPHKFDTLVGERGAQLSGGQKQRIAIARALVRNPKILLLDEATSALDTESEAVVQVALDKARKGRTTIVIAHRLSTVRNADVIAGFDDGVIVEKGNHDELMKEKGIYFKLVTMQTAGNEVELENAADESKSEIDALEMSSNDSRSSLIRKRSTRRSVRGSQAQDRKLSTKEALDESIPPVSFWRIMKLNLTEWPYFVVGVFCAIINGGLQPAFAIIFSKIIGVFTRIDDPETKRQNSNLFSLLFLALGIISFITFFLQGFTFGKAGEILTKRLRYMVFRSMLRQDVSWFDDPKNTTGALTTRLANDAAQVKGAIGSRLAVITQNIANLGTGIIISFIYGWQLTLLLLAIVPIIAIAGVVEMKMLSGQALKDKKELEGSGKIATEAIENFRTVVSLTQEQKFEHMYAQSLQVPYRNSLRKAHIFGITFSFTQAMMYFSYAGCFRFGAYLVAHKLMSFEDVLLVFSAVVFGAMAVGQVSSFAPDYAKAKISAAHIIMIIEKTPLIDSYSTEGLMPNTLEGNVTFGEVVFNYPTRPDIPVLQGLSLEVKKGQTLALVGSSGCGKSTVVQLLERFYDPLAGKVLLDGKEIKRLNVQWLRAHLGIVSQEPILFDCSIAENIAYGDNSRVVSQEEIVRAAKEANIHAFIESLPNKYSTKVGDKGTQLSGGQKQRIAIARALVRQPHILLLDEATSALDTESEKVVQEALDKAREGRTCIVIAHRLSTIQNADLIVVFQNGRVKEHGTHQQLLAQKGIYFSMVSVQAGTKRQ

The subject of the next data set is MRP. The experiment in a line: Effect of MK-571. The class given is in vitro ADME, human. Conditions: 0.1 mg/mL SKE + 100 μmol/L MK-571; Caco-2; Fig. 4. The method, boiled down:
as §1

For data set [3] the following is noted: ref Wang, Yang, & Song, 2001; cited from earlier work.
Setting [4] is: in RAI, contents as in 0.05 mg/mL SKE.
The mark [5] stands for this setting: in RAI, contents as in 0.1 mg/mL SKE.

By Papp A→B is commonly meant how fast a substance crosses the layer from the apical side. A high value points to ready permeation. The term Papp B→A denotes how fast a substance crosses the layer from the basolateral side. One may read the pKa as the pH at which an ionisable group is half protonated. In data set [1] (setting [4]), `O=C1c2cccc(O)c2C(=O)c2c(O)cc(CO)cc21` [Aloe-emodin, aloe-emodin] returned a Papp A→B at 0.05 mg/mL of 15.1 ± 1.54 ×10⁻⁶ cm/s and a Papp B→A at 0.05 mg/mL of 16.1 ± 1.83 ×10⁻⁶ cm/s. In data set [1] (setting [5]), the Papp A→B at 0.1 mg/mL was determined as 14.3 ± 1.06 ×10⁻⁶ cm/s and the Papp B→A at 0.1 mg/mL was determined as 17.3 ± 0.79 ×10⁻⁶ cm/s. In data set [1] (in SKE), this molecule returned a Papp A→B at 0.025 mg/mL of 19.6 ± 2.04 ×10⁻⁶ cm/s and an apparent permeability from basolateral to apical (Papp B→A) at 0.025 mg/mL of 24 ± 0.59 ×10⁻⁶ cm/s. In data set [1] (in SKE, 0.05 mg/mL), the Papp A→B at 0.05 mg/mL worked out at 19.4 ± 1.47 ×10⁻⁶ cm/s and the Papp B→A at 0.05 mg/mL was 23.4 ± 1.56 ×10⁻⁶ cm/s. For the same molecule, in data set [1] (in SKE, 0.1 mg/mL), the Papp A→B at 0.1 mg/mL turned out to be 17.6 ± 0.74 ×10⁻⁶ cm/s and the Papp B→A at 0.1 mg/mL was found to be 19.4 ± 1.65 ×10⁻⁶ cm/s. Besides, the “Cumulative transport mass (AP-BL)” value in the data set with Caco-2 cell monolayer was “time- and concentration-dependent”. Besides, the “Peff in RAI compared with SKE” value in data set [2] was “higher than those in SKE”. Besides, the “ER after addition of verapamil, compared with SKE group” value at P-gp is listed as “reduced the most”. The “ER after addition of MK571, compared with SKE group” value with MRP is reported as “decreased”. For the same molecule, the pKa in data set [3] is 8.64.
The efflux ratio is the permeability from basolateral to apical divided by that in the opposite direction, in the common usage. As for `Cc1cc(O)c2c(c1)C(=O)c1cccc(O)c1C2=O` [Chrysophanol, chrysophanol], in data set [1] (setting [4]), the efflux ratio at 0.05 mg/mL stood at 1.75, the Papp A→B at 0.05 mg/mL came to 8.99 ± 0.44 ×10⁻⁶ cm/s and the Papp B→A at 0.05 mg/mL was found to be 15.7 ± 1.05 ×10⁻⁶ cm/s. In data set [1] (setting [5]), the efflux ratio at 0.1 mg/mL was determined as 1.66, the Papp A→B at 0.1 mg/mL was 7.97 ± 1.06 ×10⁻⁶ cm/s and the apparent permeability from basolateral to apical (Papp B→A) at 0.1 mg/mL worked out at 13.2 ± 0.67 ×10⁻⁶ cm/s. In addition, in data set [1] (in SKE), the efflux ratio at 0.025 mg/mL was 2.22, the Papp A→B at 0.025 mg/mL was determined as 6.23 ± 0.86 ×10⁻⁶ cm/s and the Papp B→A at 0.025 mg/mL worked out at 13.8 ± 0.65 ×10⁻⁶ cm/s. For the same molecule, in data set [1] (in SKE, 0.05 mg/mL), the efflux ratio at 0.05 mg/mL came out at 2.02, the Papp A→B at 0.05 mg/mL turned out to be 6.87 ± 0.23 ×10⁻⁶ cm/s and the Papp B→A at 0.05 mg/mL turned out to be 13.9 ± 0.86 ×10⁻⁶ cm/s. Besides, in data set [1] (in SKE, 0.1 mg/mL), the efflux ratio at 0.1 mg/mL came to 1.61, the Papp A→B at 0.1 mg/mL came to 6.63 ± 0.48 ×10⁻⁶ cm/s and the Papp B→A at 0.1 mg/mL worked out at 10.7 ± 0.15 ×10⁻⁶ cm/s. For the same molecule, the “Cumulative transport mass (AP-BL)” value in the data set with Caco-2 cell monolayer is “time- and concentration-dependent”. In addition, in data set [2], the “Peff in RAI compared with SKE” value was “higher than those in SKE”. The “ER after addition of verapamil, compared with SKE group” value on P-gp is given as “decreased”. The “ER after addition of MK571, compared with SKE group” value in the data set on MRP is “reduced the most”. Moreover, the pKa in data set [3] was 8.58.
As for `Cc1cc(O)c2c(c1)C(=O)c1cc(O)cc(O)c1C2=O` [Emodin, emodin], in data set [1] (setting [4]), the efflux ratio at 0.05 mg/mL is 1.48, the apical-to-basolateral permeability (Papp A→B) at 0.05 mg/mL amounted to 7.74 ± 0.61 ×10⁻⁶ cm/s and the Papp B→A at 0.05 mg/mL was 11.5 ± 0.27 ×10⁻⁶ cm/s. Further, in data set [1] (setting [5]), the efflux ratio at 0.1 mg/mL was 1.62, the Papp A→B at 0.1 mg/mL was 7.31 ± 0.97 ×10⁻⁶ cm/s and the Papp B→A at 0.1 mg/mL came out at 11.8 ± 0.66 ×10⁻⁶ cm/s. Besides, in data set [1] (in SKE), the efflux ratio at 0.025 mg/mL is 1.6, the apical-to-basolateral permeability (Papp A→B) at 0.025 mg/mL amounted to 7.4 ± 0.08 ×10⁻⁶ cm/s and the Papp B→A at 0.025 mg/mL was 11.9 ± 1.11 ×10⁻⁶ cm/s. Besides, in data set [1] (in SKE, 0.05 mg/mL), the efflux ratio at 0.05 mg/mL worked out at 1.59, the Papp A→B at 0.05 mg/mL was 6.65 ± 0.16 ×10⁻⁶ cm/s and the apparent permeability from basolateral to apical (Papp B→A) at 0.05 mg/mL is 10.6 ± 0.31 ×10⁻⁶ cm/s. Besides, in data set [1] (in SKE, 0.1 mg/mL), the efflux ratio at 0.1 mg/mL amounted to 1.46, the apparent permeability from apical to basolateral (Papp A→B) at 0.1 mg/mL turned out to be 6.24 ± 0.29 ×10⁻⁶ cm/s and the basolateral-to-apical permeability (Papp B→A) at 0.1 mg/mL is 9.13 ± 0.42 ×10⁻⁶ cm/s. Moreover, in the data set on Caco-2 cell monolayer, the “Cumulative transport mass (AP-BL)” value is “time- and concentration-dependent”. Further, the “Peff in RAI compared with SKE” value in data set [2] was “higher than those in SKE”. In addition, the “ER after addition of verapamil, compared with SKE group” value at P-gp is “reduced the most”. Also, in the data set on MRP, the “ER after addition of MK571, compared with SKE group” value was “decreased”. For the same molecule, in data set [3], the pKa is 5.70.
Turning to `O=C(O)c1cc(O)c2c(c1)C(=O)c1cccc(O)c1C2=O` [Rhein, rhein], in data set [1] (setting [4]), the efflux ratio at 0.05 mg/mL was 0.76, the Papp A→B at 0.05 mg/mL came out at 35 ± 1.72 ×10⁻⁶ cm/s and the Papp B→A at 0.05 mg/mL came to 26.6 ± 1.03 ×10⁻⁶ cm/s. In data set [1] (setting [5]), the efflux ratio at 0.1 mg/mL was determined as 0.88, the Papp A→B at 0.1 mg/mL is 34.2 ± 1.13 ×10⁻⁶ cm/s and the Papp B→A at 0.1 mg/mL turned out to be 30.1 ± 1.37 ×10⁻⁶ cm/s. Moreover, in data set [1] (in SKE), the efflux ratio at 0.025 mg/mL is 0.96, the Papp A→B at 0.025 mg/mL turned out to be 27.4 ± 1.47 ×10⁻⁶ cm/s and the Papp B→A at 0.025 mg/mL worked out at 21 ± 0.4 ×10⁻⁶ cm/s. Besides, in data set [1] (in SKE, 0.05 mg/mL), the efflux ratio at 0.05 mg/mL came to 0.73, the Papp A→B at 0.05 mg/mL worked out at 28.02 ± 0.14 ×10⁻⁶ cm/s and the Papp B→A at 0.05 mg/mL was determined as 20.5 ± 0.46 ×10⁻⁶ cm/s. Moreover, in data set [1] (in SKE, 0.1 mg/mL), the efflux ratio at 0.1 mg/mL came to 0.64, the Papp A→B at 0.1 mg/mL came to 31 ± 2.31 ×10⁻⁶ cm/s and the Papp B→A at 0.1 mg/mL amounted to 19.8 ± 0.37 ×10⁻⁶ cm/s. Moreover, the “Papp(A-B) as fold of Papp(B-A)” value in the data set with Caco-2 cell monolayer (0.025 mg/mL SKE) was 1.4 fold. The “Papp(A-B) as fold of Papp(B-A)” value in the data set with Caco-2 cell monolayer (0.05 mg/mL SKE) is listed as 1.6 fold. In addition, in the data set with Caco-2 cell monolayer (in RAI, contents as in 0.025-0.1 mg/mL SKE), the “ER (over all concentrations)” value was “lower than 1.0”. The “Cumulative transport mass (AP-BL)” value in the data set with Caco-2 cell monolayer was “time- and concentration-dependent”. For the same molecule, the “ER (over all concentrations)” value in the data set with Caco-2 cell monolayer (in SKE, 0.025-0.1 mg/mL) is given as “lower than 1.0”. Also, the “Peff in RAI compared with SKE” value in data set [2] is recorded as “lower than that in SKE”. In data set [3], the pKa is given as 4.72.
